From ChEMBL document CHEMBL1157249, “Alpha-glucosidase inhibitory anthranols, kenganthranols A-C, from the stem bark of Harungana madagascariensis” (J Nat Prod, 2006) come the findings set out here.

Assay [1] has as its system Saccharomyces. Kind of assay: (§1) Inhibition of Saccharomyces sp. alpha glucosidase by spectrophotometry. Put shortly: (§2)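 Yeast (Saccharomyces sp.) α-glucosidase, 250 units/mL, in 50 mM sodium phosphate buffer with 100 mM NaCl, pH 6.9, 37 °C; substrate […] p-nitrophenyl α-D-glucopyranoside. Hydrolysis followed continuously as absorbance increase at 400 nm. 1-Deoxynojirimycin (0.425 mM) and acarbose (0.78 mM) served as positive controls. Modified literature method.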

Assay [2] can be described thus: as §1. Put shortly: as §2
In assay [3] the test system is Saccharomyces. Kind of assay: Inhibition of Saccharomyces sp. alpha glucosidase at 800 uM by spectrophotometry.

SMILES strings stand for the structures. The source made the active and inactive calls. No cut-off for these calls is given here.

By IC50 is commonly meant the midpoint of a concentration-inhibition curve. For `COc1cc(O)c2c(c1)C(=O)c1cc(C)cc(O)c1C2=O` [PHYSCION], the Activity result in the assay with Saccharomyces [1] is “Dose-dependent effect”. 192 µM corresponded to half-maximal inhibition in assay [2] (IC50).

In the case of `COC1c2c(CC=C(C)C)c(C)cc(O)c2C(=O)c2c(O)cc3c(c21)CC(C(C)(C)O)O3` (stereo not given) [KENGANTHRANOL C], in the assay on Saccharomyces [1], the Activity result is “Dose-dependent effect”. The same molecule registered an IC50 in assay [2] of 21.9 µM.

On to `OC[C@H]1NC[C@H](O)[C@@H](O)[C@@H]1O` [DUVOGLUSTAT], for which the IC50 in assay [2] amounted to 426 µM.

With `CC(C)=CCc1c(C)cc(O)c2c(O)c3c(cc12)C(CC=C(C)C)(CC=C(C)C)C(O)=CC3=O` [HARUNGANIN], in the assay on Saccharomyces [1], the Activity entry was “Dose-dependent effect”. The molecule further gave an IC50 in assay [2] of 6 µM.

Take `O=c1c2cc(O)ccc2oc2cccc(O)c12`: the outcome in the assay on Saccharomyces [3] was inactive.

As to `CC(C)=CCc1c(O)c(CC=C(C)C)c2c(c1O)C(=O)c1c(O)cc(C)c(CC=C(C)C)c1C2O` (stereo not given) [KENGANTHRANOL B], in the assay on Saccharomyces [1], the Activity entry is “Dose-dependent effect”. This molecule gave an IC50 in assay [2] of 6.3 µM.

For the molecule `COc1cc2c(c(O)c1CC(=O)C(C)C)C(=O)c1c(O)cc(C)cc1C2=O`, in the assay with Saccharomyces [3], the outcome was inactive.

For the molecule `COc1cc2c(c(O)c1/C=C/C(C)C)C(=O)c1c(O)cc(C)cc1C2=O`, in the assay with Saccharomyces [3], the result was inactive.

For the molecule `CC(C)=CCc1c(C)c(CC=C(C)C)c2c(c1O)C(=O)c1c(O)cc(O)c(CC=C(C)C)c1C2` [HARUNGANOL B], the Activity result in the assay with Saccharomyces [1] is “Dose-dependent effect”. Also, it took 12 µM to reach half-maximal inhibition in assay [2] (IC50).

In the case of `C[C@H]1O[C@H](O[C@H]2[C@H](O)[C@@H](O)[C@@H](O[C@H]3[C@H](O)[C@@H](O)C(O)O[C@@H]3CO)O[C@@H]2CO)[C@H](O)[C@@H](O)[C@@H]1N[C@H]1C=C(CO)C(O)[C@H](O)[C@H]1O` (single isomer, unassigned) [ACARBOSE], in assay [2], half-maximal inhibition (IC50) required 780 µM.
